The record followed here is ChEMBL document CHEMBL4177525, “Synthesis and evaluation of frentizole-based indolyl thiourea analogues as MAO/ABAD inhibitors for Alzheimer's disease treatment” (Bioorg Med Chem, 2017).

What is called IC50 is the concentration at which inhibition is half-maximal.

The target of data set [1] is T1, Amine oxidase [flavin-containing] B (Homo sapiens, UniProt P27338).
T1 sequence (P27338 whole entry): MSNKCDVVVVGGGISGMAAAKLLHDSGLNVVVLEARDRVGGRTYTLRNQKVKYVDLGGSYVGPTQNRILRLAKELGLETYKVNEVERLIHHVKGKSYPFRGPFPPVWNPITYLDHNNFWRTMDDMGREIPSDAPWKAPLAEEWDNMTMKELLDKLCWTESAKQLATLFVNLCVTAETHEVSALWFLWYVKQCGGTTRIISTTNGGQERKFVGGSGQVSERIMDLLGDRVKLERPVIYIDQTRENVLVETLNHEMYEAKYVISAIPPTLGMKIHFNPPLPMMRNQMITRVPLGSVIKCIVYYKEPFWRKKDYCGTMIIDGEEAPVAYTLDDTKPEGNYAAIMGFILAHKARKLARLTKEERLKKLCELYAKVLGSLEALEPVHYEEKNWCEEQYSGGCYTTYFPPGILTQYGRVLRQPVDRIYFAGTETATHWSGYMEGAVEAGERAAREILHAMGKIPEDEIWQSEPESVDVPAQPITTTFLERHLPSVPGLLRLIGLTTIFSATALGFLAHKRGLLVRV
Nature of the data set: Inhibition of human membrane bound MAO-B expressed in insect cell membranes assessed as reduction in conversion of kynuramine to 4-hydroxyquinoline by spectrophotometric assay. The note with it: read-out: IC50. In outline: (§1)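 Human MAO-A or MAO-B expressed in insect cell membranes, diluted 1/4000 (A) or 1/2000 (B). Kynuramine at 2×KM: 60 µM for MAO-A, 30 µM for MAO-B. Assay in 50 mM potassium phosphate pH 7.5, 30°C, 1% DMSO, absorbance at 314 nm. Inhibitor varied over 4 orders of magnitude, up to 100 µM. Linear rates from 8-10 assays fitted by 3-parameter regression with bottom fixed at zero; IC50 ± SE of estimate.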

The nature of data set [2]: Solubility of the compound at 100 uM. It counts as physicochemical. In a few lines:
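Compounds checked for solubility in assay buffer at 100 µM.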

Data set [3] concerns the target T2, Amine oxidase [flavin-containing] A (Homo sapiens, UniProt P21397).
T2 sequence (P21397 whole entry): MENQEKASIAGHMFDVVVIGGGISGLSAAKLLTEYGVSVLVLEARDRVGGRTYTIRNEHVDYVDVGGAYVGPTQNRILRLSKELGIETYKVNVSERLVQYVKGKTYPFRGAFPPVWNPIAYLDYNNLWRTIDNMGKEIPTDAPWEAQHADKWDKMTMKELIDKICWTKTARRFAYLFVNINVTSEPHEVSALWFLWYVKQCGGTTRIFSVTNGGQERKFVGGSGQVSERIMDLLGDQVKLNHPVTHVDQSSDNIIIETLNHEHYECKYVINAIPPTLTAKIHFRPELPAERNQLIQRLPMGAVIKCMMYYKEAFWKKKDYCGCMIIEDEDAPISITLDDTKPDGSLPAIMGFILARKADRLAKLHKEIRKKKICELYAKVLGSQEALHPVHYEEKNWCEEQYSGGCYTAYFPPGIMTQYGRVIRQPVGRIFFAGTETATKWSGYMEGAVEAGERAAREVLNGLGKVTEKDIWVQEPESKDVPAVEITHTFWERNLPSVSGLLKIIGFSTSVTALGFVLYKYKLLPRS
Nature of the data set: Inhibition of human membrane bound MAO-A expressed in insect cell membranes assessed as reduction in conversion of kynuramine to 4-hydroxyquinoline by spectrophotometric assay. Particulars: read-out: IC50. In a few lines:
as §1

Data set [4] is described as follows: Quenching activity of the compound assessed as reduction in resorufin fluorescence. In kind it is functional. In a few lines: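 Resorufin at 1 µM and 10 µM measured for fluorescence in the presence of compound at 50 µM.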
The target in data set [5] is T3, Amyloid beta-binding alcohol dehydrogenase (Homo sapiens, UniProt Q2L8D9). Nature of the data set: Inhibition of ABAD (unknown origin) assessed as residual activity at 100 uM using acetoacetyl-CoA in presence of NADH by spectrophotometric assay relative to control. In outline:
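Recombinant ABAD at 0.5 µg/mL with NADH 250 µM and acetoacetyl-CoA 120 µM; compound at 100 µM in 1% DMSO, controls with matching DMSO. Buffer 10 mM HEPES, 0.5% gelatin, pH 7.4 at 37°C. NADH consumption read as falling absorbance at 340 nm; reported as % remaining activity ± SEM from two biological repeats, each with three technical repeats.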

Data set [6] is described as follows: Cytotoxicity against CHOK1 cells assessed as reduction in cell viability after 24 hrs by MTT assay. In kind it is cell-based, Cricetulus griseus. The note with it: chinese hamster, CHO-K1 cells; read-out: LC50. In outline:
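CHO-K1 cells grown as ECACC recommends, seeded 8000 per well; compounds from DMSO stocks diluted in F-12 with 10% FBS and 1% pen/strep (final DMSO at most 0.5%), exposed 24 h. Medium then replaced with 10 µM MTT for about 3 h, formazan dissolved in DMSO, absorbance read at 570 nm (650 nm reference). LC50 from control-subtracted triplicates by four-parameter regression; mean ± SEM of 3 independent runs.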

Data set [7] concerns the target T4, peroxidase (horseradish peroxidase) (Raphanus sativus, UniProt K7N5L9). As to the kind of experiment: Inhibition of horse radish peroxidase assessed as residual activity at 5 uM by amplex red dye based fluorescence assay. The note with it: horseradish peroxidase (isolated enzyme), probe Amplex Red, read-out: Activity. In outline: (§2)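 HRP (0.02 U/mL) given H2O2 20 µM directly as substrate plus Ampliflu Red 20 µM in 50 mM potassium phosphate pH 7.4. Compound at 50 or 5 µM, 1% DMSO; controls DMSO only. Resorufin fluorescence read at ex 535/em 595 nm, 30°C, as remaining HRP activity.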

The target of data set [8] is T2, Amine oxidase [flavin-containing] A. Nature of the data set: Inhibition of human purified MAO-A expressed in insect cell membranes assessed as reduction in conversion of kynuramine to 4-hydroxyquinoline by spectrophotometric assay.
Data set [9] deals with T4, peroxidase (horseradish peroxidase). Nature of the data set: Inhibition of horse radish peroxidase assessed as residual activity at 50 uM by amplex red dye based fluorescence assay. Particulars: horseradish peroxidase (isolated enzyme), probe Amplex Red, read-out: Activity. In outline: as §2
For another data set, the target named is Peroxidase (Raphanus sativus, UniProt K7N5L9). Nature of the data set: Inhibition of horse radish peroxidase assessed as residual activity by amplex red dye based fluorescence assay. In a few lines: as §2
Data set [10] concerns the target T3, Amyloid beta-binding alcohol dehydrogenase. As to the kind of experiment: Inhibition of ABAD (unknown origin) by spectrophotometric assay.
A short description of data set [11]: Lipophilicity of the compound assessed as capacity factor at pH 3.5 by HPLC analysis. In kind it is physicochemical. The note with it: buffer. In outline:
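Capacity factor k from gradient HPLC on reversed-phase C18 in acid polar organic mode, pH ~3.5.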

The source made the active and inactive calls. The rule behind the calls is not given here.

T4 sequence (K7N5L9 whole entry): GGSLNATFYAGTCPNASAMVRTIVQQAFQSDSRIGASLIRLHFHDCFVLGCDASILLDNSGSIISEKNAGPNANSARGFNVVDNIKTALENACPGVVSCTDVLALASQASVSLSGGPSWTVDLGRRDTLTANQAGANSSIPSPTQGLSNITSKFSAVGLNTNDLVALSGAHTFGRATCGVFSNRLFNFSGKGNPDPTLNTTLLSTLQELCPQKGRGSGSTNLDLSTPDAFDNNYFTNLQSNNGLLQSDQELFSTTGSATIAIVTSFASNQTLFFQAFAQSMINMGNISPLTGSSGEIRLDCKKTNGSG
Chain of Peroxidase (K7N5L9 whole entry): as above

As to `Oc1ccccc1NC(=S)Nc1ccc2[nH]ccc2c1`, the IC50 turned out to be 4 µM in data set [1], 14 µM in data set [3], 39 µM in data set [8] (read-out: IC50) and 0.8 µM at Peroxidase. The solubility result in data set [2] is “Soluble”. The Activity result in data set [4] was “inactive”. Further, the Activity in data set [5] stood at 85%. In data set [6], the CC50 at 24 h worked out at 509 µM. The activity at 5 µM in data set [7] is 43.9%. Moreover, the activity at 50 µM in [9] is 36.9%.

Turning to `O=C(C(c1ccccc1)n1cnc2[nH]ncc2c1=S)N1CCCCCC1` (stereo unspecified), the IC50 in data set [10] was determined as 0.092 µM.

With `Oc1ccc(NC(=S)Nc2ccc3[nH]ccc3c2)cc1Cl`, the half-inhibitory concentration (IC50) in data set [1] is 8.6 µM; in data set [3], 58 µM; in data set [8] (read-out: IC50), 58 µM; on Peroxidase it was 1.01 µM. In addition, the solubility result in data set [2] is listed as “Soluble”. Further, in data set [11], the K is reported as 3.76. In [4], the Activity result was “inactive”. In [5], the Activity came to 49.1%. Besides, the CC50 at 24 h in data set [6] is 447 µM. Moreover, the activity at 5 µM in data set [7] amounted to 39.9%. For the same molecule, the activity at 50 µM in [9] was 26.4%.

Turning to `Oc1ccc(NC(=S)Nc2ccc3[nH]ccc3c2)cc1`, the IC50 in [1] is 17 µM; in data set [3] it was greater than 100 µM; in data set [8] it was “Not Active”; at Peroxidase it was 1.01 µM. Also, the solubility entry in data set [2] is listed as “Soluble”. The Activity entry in [4] was “inactive”. In data set [5], the Activity worked out at 90.9%. Besides, the CC50 at 24 h in data set [6] was found to be 848 µM. Moreover, the activity at 5 µM in data set [7] was 41.5%. Further, the activity at 50 µM in data set [9] is 31%.

Regarding `S=C(Nc1ccc(Br)cc1)Nc1ccc2[nH]ccc2c1`, the IC50 is 58 µM in data set [1], 23 µM in [3] and 5.9 µM in data set [8] (read-out: IC50). Besides, the solubility result in data set [2] is “Soluble”. Besides, the K in data set [11] is on record as 4.355. In addition, the Activity result in [4] was “inactive”. For the same molecule, the Activity in data set [5] is 83%. For the same molecule, the CC50 at 24 h in [6] worked out at 220 µM. The activity at 5 µM in data set [7] is 82%. The activity at 50 µM in data set [9] worked out at 52.8%.

Turning to `Oc1ccc(CNC(=S)Nc2ccc3[nH]ccc3c2)cc1O`, the solubility result in data set [2] is on record as “Soluble”. Moreover, in data set [4], the Activity entry is “inactive”. Besides, in data set [5], the Activity turned out to be 81.5%. Besides, in data set [6], the CC50 at 24 h turned out to be 471 µM. Further, the activity at 5 µM in data set [7] was 38.3%. Besides, the IC50 entry in data set [8] is “Not Active”; on Peroxidase, 0.8 µM. For the same molecule, the activity at 50 µM in data set [9] is 31.2%.

As to `Oc1c(Cl)cc(NC(=S)Nc2ccc3[nH]ccc3c2)cc1Cl`, the IC50 was 17 µM in data set [1], greater than 100 µM in data set [3], “Not Active” in [8] and 1.06 µM on Peroxidase. In [2], the solubility result is “Soluble”. Moreover, the K in data set [11] amounted to 3.975. Also, the Activity result in data set [4] is “inactive”. The Activity in [5] amounted to 39%. The CC50 at 24 h in data set [6] was 523 µM. Further, the activity at 5 µM in data set [7] amounted to 48.6%. Moreover, in data set [9], the activity at 50 µM came out at 23.9%.
